Screening data deposited in PubChem by several laboratories.
The list is not random: actives were taken first. Their share in the collection is about 2%.
HIV Rev-RRE inh: HIV Rev-RRE protein-RNA interaction inhibition. Rev peptide-RRE RNA binding, FRET. inhibition, % at 8 µM. actives 0.79% (n = 97,000);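 active = inhibition above the screen-wide mean plus 3 SD, cut at about 35% in these data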;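 also: 0% = median DMSO wells and 100% = median Neomycin B control wells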
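Test system: labelled RRE RNA duplex and labelled Rev peptide. Times: 5 min compound–RNA preincubation, then 15 min with peptide, 25 °C. Doses: single-dose 8 µM. Measured by: FRET, excitation 480 nm, emission 540 nm donor and 671 nm acceptor. Measure: % inhibition of FRET ratio versus controls.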
LYP act: increases human PTPN22 phosphatase activity | Q9Y2R2 | recombinant LYP, DiFMUP fluorescence; 0 = plate median, 100 = signal doubled | activation, % at 2 µM | actives 0.11% (n = 96,000);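 active = activation at 2 µM above a set limit, the mean plus 5 SD, cut at about 37% in these data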
EphB4 ephrin blk: EphB4-ephrin-B2 interaction antagonism; EphB4 LBD / TNYL-RAW-Alexa532 peptide, fluorescence polarization; P54760; actives 0.15% (n = 97,000); inhibition, % at 7 µM;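 active = inhibition above the screen-wide mean inhibition plus 3 SD, cut at about 15% in these data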;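 also: 0% = DMSO wells and 100% = excess unlabeled TNYL-RAW peptide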
Target sequence (P54760 whole entry, looked up, the tested form may be a part): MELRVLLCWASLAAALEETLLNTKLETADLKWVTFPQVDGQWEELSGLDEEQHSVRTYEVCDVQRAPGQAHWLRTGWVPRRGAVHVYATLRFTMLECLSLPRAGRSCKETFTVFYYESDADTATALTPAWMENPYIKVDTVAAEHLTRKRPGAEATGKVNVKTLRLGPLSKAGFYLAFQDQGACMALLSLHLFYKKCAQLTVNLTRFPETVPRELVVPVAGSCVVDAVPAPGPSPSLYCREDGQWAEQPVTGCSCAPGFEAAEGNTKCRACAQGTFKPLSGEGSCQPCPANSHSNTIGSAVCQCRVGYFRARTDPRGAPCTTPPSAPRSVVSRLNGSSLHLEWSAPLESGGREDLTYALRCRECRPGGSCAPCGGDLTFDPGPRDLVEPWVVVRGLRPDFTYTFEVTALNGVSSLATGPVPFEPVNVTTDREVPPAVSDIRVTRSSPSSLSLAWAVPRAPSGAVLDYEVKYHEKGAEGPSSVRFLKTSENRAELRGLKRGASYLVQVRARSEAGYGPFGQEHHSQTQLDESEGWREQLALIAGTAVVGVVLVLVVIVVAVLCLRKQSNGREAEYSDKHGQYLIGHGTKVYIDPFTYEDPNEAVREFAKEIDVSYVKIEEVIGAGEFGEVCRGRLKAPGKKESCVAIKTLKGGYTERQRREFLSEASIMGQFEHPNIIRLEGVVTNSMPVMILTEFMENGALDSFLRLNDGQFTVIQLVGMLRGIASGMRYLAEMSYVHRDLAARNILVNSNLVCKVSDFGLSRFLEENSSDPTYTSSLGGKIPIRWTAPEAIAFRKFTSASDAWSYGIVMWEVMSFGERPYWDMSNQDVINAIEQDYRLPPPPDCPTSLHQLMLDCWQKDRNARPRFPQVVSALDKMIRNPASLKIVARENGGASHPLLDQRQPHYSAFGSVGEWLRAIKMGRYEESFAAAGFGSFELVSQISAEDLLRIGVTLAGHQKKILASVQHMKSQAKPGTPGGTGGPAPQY
PLK1 PBD inh: blocks phosphopeptide binding to human Plk1 polo box domain. P53350. Plk1 PBD phosphopeptide binding, fluorescence polarization. inhibition, %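 (tested at about 20 µM)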. actives 0.13% (n = 97,000); in the data active = inhibition above about 34%, passing the limit was not always enough
PLK1 kinase inh: blocks human PLK1 kinase activity. inhibition, % at 10 µM. AID 619. actives 0.53% (n = 97,000). P53350. recombinant PLK1 kinase, TR-FRET peptide phosphorylation;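 active = inhibition of 50% or more in the single-concentration screen; inactive = inhibition below 50%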;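 also: 0% = DMSO max control and 100% = H-89 dihydrochloride min control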
PTPN22 inh 2: LYP (human) phosphatase inhibition; Q9Y2R2; recombinant LYP catalytic domain, DiFMUP fluorescence; inhibition, % at 2 µM; actives 0.21% (n = 96,000);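 active = inhibition at 2 µM at or above a set limit, the screen mean plus 3 SD, cut at about 24% in these data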;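 also: 0% = DMSO with enzyme and 100% = enzyme fully blocked by orthovanadate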
Numbers without * were called inactive; [ ] = dose if it differs, or a comment.

Results for CCCCN(C)C(=O)c1cn(CC)c2ccc(S(=O)(=O)N(C)C)cc2c1=O ?
HIV Rev-RRE inh: 3; EphB4 ephrin blk: 0; PLK1 PBD inh: 0; PLK1 kinase inh: 59*

How did COc1ccc(C(=O)N/N=C2/SCC(=O)N2Cc2ccc3c(c2)OCO3)cc1OC do in these assays?
HIV Rev-RRE inh: 3; LYP act: 4; EphB4 ephrin blk: 16*; PLK1 PBD inh: -6; PLK1 kinase inh: -3; PTPN22 inh 2: 2

How did O=C1c2ccccc2C(Nc2ccc(Cl)cc2)N1CCN1CCOCC1 (stereo not given) do in these assays?
HIV Rev-RRE inh: 1; LYP act: -6; EphB4 ephrin blk: 4; PLK1 PBD inh: 17; PLK1 kinase inh: -27; PTPN22 inh 2: 5

What do the screens show for `CC(C)CCn1c(SCCN2CCOCC2)nc2c1c(=O)[nH]c(=O)n2C`?
HIV Rev-RRE inh: 6; LYP act: 0; EphB4 ephrin blk: 18*; PLK1 PBD inh: 7; PLK1 kinase inh: -6; PTPN22 inh 2: -2

Results for O=C(/C=C/c1ccccc1Cl)NCc1ccccc1 ?
HIV Rev-RRE inh: 4; LYP act: 3; EphB4 ephrin blk: 16*; PLK1 PBD inh: 0; PLK1 kinase inh: -9; PTPN22 inh 2: 0

How did COc1cc(/C=C2\SC(c3ccc(C)cc3)=NC2=O)cc(OC)c1O do in these assays?
HIV Rev-RRE inh: 50*[fluorescence artefact?]; LYP act: 1; EphB4 ephrin blk: -2; PLK1 PBD inh: -21; PLK1 kinase inh: -13; PTPN22 inh 2: 4

How did O=C(/C=C/c1ccccc1)c1cc(Br)ccc(=O)c1O do in these assays?
HIV Rev-RRE inh: 46*; LYP act: -3; EphB4 ephrin blk: 9; PLK1 PBD inh: -46; PLK1 kinase inh: 4; PTPN22 inh 2: 3

What do the screens show for `CCn1c(CSc2nc3ccccc3s2)nnc1SCC(=O)c1ccc(O)c(O)c1`?
HIV Rev-RRE inh: -2; LYP act: -44; EphB4 ephrin blk: 0; PLK1 PBD inh: 17; PLK1 kinase inh: -3; PTPN22 inh 2: 46*

Results for C[C@H](C(=O)O)c1n[nH]c(=O)c2ccccc12 ?
HIV Rev-RRE inh: -1; LYP act: 5; EphB4 ephrin blk: -2; PLK1 PBD inh: 8; PLK1 kinase inh: 1; PTPN22 inh 2: -7

Results for CN(C1CCCCC1)S(=O)(=O)c1ccc2c(c1)c(=O)c(C(=O)NCCN1CCCC1)cn2C ?
HIV Rev-RRE inh: 10; EphB4 ephrin blk: 0; PLK1 PBD inh: -1; PLK1 kinase inh: 62*

What do the screens show for `S=C(NCc1cccnc1)Nc1ccc(Cl)c(Cl)c1`?
HIV Rev-RRE inh: 0; LYP act: -3; EphB4 ephrin blk: -8; PLK1 PBD inh: 7; PLK1 kinase inh: 48; PTPN22 inh 2: 8

How did COc1ccc(-n2c(=O)c3ccccc3n(CC(=O)NC3CCCCC3)c2=O)c(OC)c1 do in these assays?
HIV Rev-RRE inh: 3; LYP act: 0; EphB4 ephrin blk: 2; PLK1 PBD inh: -10; PLK1 kinase inh: -4; PTPN22 inh 2: -2

Results for CCOc1ccc(Br)cc1CC(=O)O ?
HIV Rev-RRE inh: 6; LYP act: 3; EphB4 ephrin blk: -5; PLK1 PBD inh: -16; PLK1 kinase inh: -5; PTPN22 inh 2: 0

How did Cc1ccc(-c2nc(CSCC(=O)N3CCN(c4ccccn4)CC3)c(C)o2)cc1 do in these assays?
HIV Rev-RRE inh: 6; LYP act: -6; EphB4 ephrin blk: 2; PLK1 PBD inh: -23; PLK1 kinase inh: -14; PTPN22 inh 2: 4

How did COc1cc(OC)cc(C(=O)Nc2ccc(S(=O)(=O)N(C)C)cc2)c1 do in these assays?
HIV Rev-RRE inh: 6; LYP act: -2; EphB4 ephrin blk: -9; PLK1 PBD inh: 16; PLK1 kinase inh: -8; PTPN22 inh 2: 2

Results for N#CC1=C(N)C(C#N)(C#N)C(c2cccnc2)C2CN(C(=O)OCc3ccccc3)CC=C12 (stereo not given) ?
HIV Rev-RRE inh: 16; LYP act: -1; EphB4 ephrin blk: -6; PLK1 PBD inh: 2; PLK1 kinase inh: -2; PTPN22 inh 2: 0

How did S=C1NNC2(NN1)C1CC3CC(C1)CC2C3 do in these assays?
HIV Rev-RRE inh: 6; LYP act: 5; EphB4 ephrin blk: 3; PLK1 PBD inh: -7; PLK1 kinase inh: 56*; PTPN22 inh 2: -8

What do the screens show for `CCOC(=O)c1c(NC(=O)c2cccs2)sc2c1CCN(C(=O)OCC)C2`?
HIV Rev-RRE inh: 10; LYP act: -8; EphB4 ephrin blk: 3; PLK1 PBD inh: -23; PLK1 kinase inh: -11; PTPN22 inh 2: 8

What do the screens show for `Oc1sc(C=Nc2ccccc2)c2ccccc12`?
HIV Rev-RRE inh: 120*[fluorescence artefact?]; LYP act: 7; EphB4 ephrin blk: -1; PLK1 PBD inh: -51; PLK1 kinase inh: -11; PTPN22 inh 2: -6

Results for CCN(CC)S(=O)(=O)c1ccc(Nc2ccc(-c3ccc4c(c3)OCCO4)nn2)cc1 ?
HIV Rev-RRE inh: 4; LYP act: 1; EphB4 ephrin blk: 8; PLK1 PBD inh: -12; PLK1 kinase inh: -9; PTPN22 inh 2: -4

Results for CC(C)Cc1nc2n[nH]c(N)c2c2c1CCC2 ?
HIV Rev-RRE inh: -2; LYP act: 4; EphB4 ephrin blk: -5; PLK1 PBD inh: -1; PLK1 kinase inh: 50*; PTPN22 inh 2: -7

What do the screens show for `Cc1nc(NC(=O)CC(C)C)sc1-c1csc(Nc2ccc(Cl)cc2Cl)n1`?
HIV Rev-RRE inh: 2; LYP act: -18; EphB4 ephrin blk: 5; PLK1 PBD inh: -8; PLK1 kinase inh: -10; PTPN22 inh 2: 21

Results for Cc1oc(C)c2c(=O)ccc3c(c12)OC(N)=C(C#N)C3c1ccccc1 (stereo not given) ?
HIV Rev-RRE inh: 60*; LYP act: -4; EphB4 ephrin blk: 0; PLK1 PBD inh: -151; PLK1 kinase inh: -4; PTPN22 inh 2: 2

Results for Cc1nn(-c2ccc(F)cc2)c2sc(C(=O)OC3CCOC3=O)cc12 (stereo not given) ?
HIV Rev-RRE inh: 4; LYP act: 1; EphB4 ephrin blk: -2; PLK1 PBD inh: 1; PLK1 kinase inh: -13; PTPN22 inh 2: -2

Results for Cc1ccc(S(=O)(=O)c2c(N)n(Cc3ccco3)c3nc4ccccc4nc23)cc1C ?
HIV Rev-RRE inh: 26; LYP act: -8; EphB4 ephrin blk: 2; PLK1 PBD inh: 14; PLK1 kinase inh: -6; PTPN22 inh 2: 7

Results for Brc1ccc2nc(CSc3ncn[nH]3)cn2c1 ?
HIV Rev-RRE inh: 6; LYP act: -84; EphB4 ephrin blk: 2; PLK1 PBD inh: -17; PLK1 kinase inh: -12; PTPN22 inh 2: 83*

How did CCCCc1nc2n[nH]c(N)c2c2c1CCC2 do in these assays?
HIV Rev-RRE inh: 2; LYP act: 3; EphB4 ephrin blk: 6; PLK1 PBD inh: 7; PLK1 kinase inh: 35; PTPN22 inh 2: -2
